Assay results collected from several papers.
KIT D816V: Mast/stem cell growth factor receptor Kit (KIT, Homo sapiens, UniProt P10721, D816V)
KIT V559D/V654A: Mast/stem cell growth factor receptor Kit (KIT, Homo sapiens, UniProt P10721, V559D/V654A)
KIT L576P: Mast/stem cell growth factor receptor Kit (KIT, Homo sapiens, UniProt P10721, L576P)
KIT: Mast/stem cell growth factor receptor Kit (KIT, Homo sapiens, UniProt P10721)
KIT autoinhibited: Mast/stem cell growth factor receptor Kit, autoinhibited (KIT, Homo sapiens, UniProt P10721)
KIT D816H: Mast/stem cell growth factor receptor Kit (KIT, Homo sapiens, UniProt P10721, D816H)

C[C@@]1(Cc2ccc(C#N)cc2)C(=O)N(c2cc(Cl)cc(Cl)c2)c2ncc(C(=O)NC3(c4nc(C5CCC5)no4)CC3)n21 — remaining binding (KIT D816V; cell-free assay; competition with immobilised ligand; 1 µM): 100%
COc1cnc(Nc2cccc(S(N)(=O)=O)c2)nc1N1CCN(c2ccccc2)C(=O)C1 — remaining binding (KIT D816V; binding; competition with immobilised ligand; 1 µM): 90%
O=C(N1CCS(=O)(=O)CC1)N1C[C@H](c2ccc(OC(F)(F)F)cc2)C[C@H](c2nc(C3CC3)no2)C1 — remaining binding (KIT V559D/V654A; cell-free assay; competition with immobilised ligand; 1 µM): 100%
C[C@@H](c1ccc(-n2cnc3c(N)ncnc32)cc1)N1CCc2nn(C)c(Cc3ccccc3)c2C1=O — remaining binding (KIT L576P; binding; competition with immobilised ligand; 0.1 µM): 17%
O=C(c1ccc(Nc2ncc(Cl)c(-c3ccc(Cl)s3)n2)cc1)N1CCC(N2CCCC2)CC1 — remaining binding (KIT; binding; competition with immobilised ligand; 1 µM): 0.05%
CN(CCCC(F)(F)F)c1nccc(-c2cnn3ncccc23)n1 — remaining binding (KIT V559D/V654A; binding; 1 µM): 100%
CN1CCN(c2ccc(Nc3nccc(-c4cccc([N+](=O)[O-])c4)n3)cc2C(F)(F)F)CC1 — remaining binding (KIT L576P; binding; 10 µM): 0.05%
O=C(NCCCN1CCOCC1)c1ccc(Nc2nccc(-c3cc4ccccc4s3)n2)cc1 — remaining binding (KIT D816V; binding; competition with immobilised ligand; 1 µM): 16%
CN(C)c1nccc(-c2cnc3ncccn23)n1 — remaining binding (KIT D816V; binding; 1 µM): 100%
COc1ncc2cc3ccccc3nc2c1C#N — remaining binding (KIT L576P; cell-free assay; competition with immobilised ligand; 5 µM): 100%
Cc1nc(Cc2cccc(C(F)(F)F)c2)sc1-c1ccc(C(N)=O)nc1 — remaining binding (KIT D816V; cell-free assay; competition with immobilised ligand; 1 µM): 81%
O=C(NCC1CCOCC1)c1n[nH]cc1NC(=O)c1c(F)cccc1F — remaining binding (KIT; binding; competition with immobilised ligand; 1 µM): 100%
O=C(NCCCN1CCOCC1)c1ccc(Nc2ncc(Cl)c(-c3ccc(Cl)s3)n2)cc1 — remaining binding (Mast/stem cell growth factor receptor Kit (KIT, Homo sapiens, UniProt P10721, A829P); binding; competition with immobilised ligand; 1 µM): 16%
CN(C)c1nccc(-c2cnn3ncccc23)n1 — remaining binding (KIT; binding; 1 µM): 100%
C[C@H](c1ccnc(Nc2nc3ccc(-c4cc(N(C)C)ncn4)cc3[nH]2)c1)N1CCN(C(=O)CC(F)(F)F)CC1 — remaining binding (KIT V559D/V654A; cell-free assay; competition with immobilised ligand; 0.1 µM): 100%
CC1CCCN1c1nccc(-c2cnn3ncccc23)n1 (stereo not drawn) — remaining binding (KIT autoinhibited; binding; 1 µM): 100%
Cc1cnc(Nc2ccc(C(=O)N3CCC(N4CCCC4)CC3)cc2)nc1-c1cc2ccccc2s1 — remaining binding (KIT V559D/V654A; binding; competition with immobilised ligand; 1 µM): 29%
Cc1cc(C)c(-n2ccn3nc(-c4cccnc4)cc23)cc1NC(=O)c1cc(C#N)cc(S(F)(F)(F)(F)F)c1 — remaining binding (KIT D816H; cell-free assay; competition with immobilised ligand; 0.1 µM): 81.8%
C=CC(=O)N1CCC(C(=O)NCC(=O)N2CCN(c3nc(-c4cnc(N)nc4C(F)F)nc(N4CCOCC4)n3)CC2)CC1 — remaining binding (Mast/stem cell growth factor receptor Kit (KIT, Homo sapiens, UniProt P10721, T670I/V559D); binding; competition with immobilised ligand; 1 µM): 82%
C[C@@H]1CCN(c2nccc(-c3cnn4ncccc34)n2)C1 — remaining binding (KIT; binding; 1 µM): 100%
Cc1c[nH]c2nccc(Oc3c(F)cc(Nc4cc(Cl)nc(N)n4)cc3F)c12 — remaining binding (KIT autoinhibited; cell-free assay; competition with immobilised ligand; 0.1 µM): 77%
Nc1ncc2c(n1)-c1c([nH]c3ccc(C#CC4CC4)cc13)CCCC2 — remaining binding (KIT D816V; binding; competition with immobilised ligand; 1 µM): 100%
N[C@H]1CCN(c2nccc(-c3cnn4ncccc34)n2)C1 — remaining binding (KIT D816H; binding; 1 µM): 64%
FC(F)(F)c1ccc2c(c1)nc(-c1cccnc1)n2C1CC1 — remaining binding (Mast/stem cell growth factor receptor Kit (KIT, Homo sapiens, UniProt P10721, V559D); cell-free assay; competition with immobilised ligand; 1 µM): 100%
